Source: PubChem BioAssay
Ecoli rRNA inh: selective bacterial rRNA inhibition in E. coli. E. coli WT GFP vs humanized-ribosome RFP mutants, fluorescence, 24 h; active compounds read low; DMSO median 0, no signal -100. 350,000 tested, 1.6% active. AID 720706. GFP signal change (wild-type ribosome), % (test concentration not listed);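 active = significant combined selectivity score with lowered wild-type GFP, culture density cut under 30%, mutant RFP and density less affected; inactive = any of these conditions unmet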
CFTR F508del cor: CFTR F508del correction in bronchial cells; activity (quench increase), % at 7.58 µM; 350,000 tested, 0.36% active; CFBE cells, YFP halide quenching; stimulated with forskolin plus potentiator P3; % fluorescence drop versus neutral controls; AID 720511;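 active = mean added fluorescence quench of at least 8% versus neutral control, with both replicates also reaching 8%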;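 note: cells transiently co-express mutant CFTR-F508del with the halide-sensitive YFP; corrector assay measuring rescue of mutant channel to the surface after 24 h compound exposure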
S100A4 MyoIIA: inhibitors of human S100A4 binding to myosin IIA peptide | inhibition, % at 10.7 µM | S100A4/TAMRA-MyoIIA peptide fluorescence polarization | 360,000 tested, 0.14% active | P26447;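 active = mean inhibition of at least 70% across replicates, with every replicate also reaching that level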
Target sequence (P26447 whole entry, looked up): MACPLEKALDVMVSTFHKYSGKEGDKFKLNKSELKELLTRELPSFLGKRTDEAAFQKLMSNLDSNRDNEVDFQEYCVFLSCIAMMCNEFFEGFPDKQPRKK
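incubation = readout 5 min after mixing, signal stable up to 60 min | system = S100A4 monomer protein | buffer or medium = HEPES pH 7.2 with CaCl2, KCl, NaCl, DTT, Triton | benchmarks = neutral control DMSO, positive control TFP | also added = fluorescent myosin IIA peptide, 5 nM | compound dosing = one concentration per compound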
SIRT5 inh: inhibitors of human sirtuin-5 desuccinylase. Q9NXA8. Purified SirT5, succinyl-peptide AMC, trypsin-coupled fluorescence. inhibition, % at 15 µM. 330,000 tested, 1.1% active. AID 652115; in the data active = inhibition above about 15%
Target sequence (Q9NXA8 whole entry, looked up): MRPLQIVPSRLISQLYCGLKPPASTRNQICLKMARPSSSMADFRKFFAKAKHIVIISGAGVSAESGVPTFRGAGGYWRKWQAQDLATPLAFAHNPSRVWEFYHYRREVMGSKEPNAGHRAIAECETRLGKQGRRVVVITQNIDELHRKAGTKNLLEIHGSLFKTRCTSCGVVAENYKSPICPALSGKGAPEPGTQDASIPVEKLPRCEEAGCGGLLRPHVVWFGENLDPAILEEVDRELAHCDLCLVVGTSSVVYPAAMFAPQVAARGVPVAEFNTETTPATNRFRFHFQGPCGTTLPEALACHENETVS
ERAP1 HTS inh: blocks human ERAP1 aminopeptidase activity; recombinant ERAP1, Leu-AMC fluorescence, 60 min; 340,000 tested, 0.15% active; AID 652197; inhibition, % at 10.7 µM;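 active = mean replicate inhibition of at least 30%, or all replicates individually reaching that 30% level; inactive = mean below 30% and not every replicate reaching it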;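 note: 0% = neutral control wells and 100% = L-leucinethiol positive control wells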
* hit, by the source's call; . = no result shown. In the library only some 3.1% were active in any assay of this set; here they are far more common.

SMILES	Ecoli rRNA inh	CFTR F508del cor	S100A4 MyoIIA	SIRT5 inh	ERAP1 HTS inh
Cc1ccc(Nc2nnc(SCC(O)=C(C#N)c3nc4ccccc4[nH]3)s2)c(C)c1	-10	3	-4	.	0
C[C@@H]1CN([C@@H](C)CO)C(=O)c2cc(C#C[C@@H](C)O)cnc2O[C@H]1CN(C)C(=O)Cc1ccncc1	2	-2	87*	1	-3
C[C@H]1CCCCO[C@H](CN(C)S(=O)(=O)c2ccc(Cl)cc2)[C@@H](C)CN([C@@H](C)CO)C(=O)c2cc(NS(=O)(=O)c3ccccc3)ccc2O1	-2	0	-35	28*	2
C[C@@H]1CN([C@@H](C)CO)C(=O)c2cc(C3=CCCCC3)cnc2O[C@@H]1CN(C)S(C)(=O)=O	8	1	.	.	.
CC(=O)c1cccc(-c2ccnc3c2CC(C(=O)NCc2ccco2)O3)c1 (stereo not given)	-2	13*	-1	-1	2
O=C(NCCc1c[nH]c2ccccc12)/C(=C/c1cccnc1)NC(=O)c1ccccc1	-1	-6	0	-2	-7
c1ccc(COc2cccc(-c3cc4nc(NCc5cccs5)ccn4n3)c2)cc1	-28*	0	-7	-5	1
CCNC(=O)C[C@H]1CC[C@H]2[C@H](COc3ccc(NC(=O)Nc4ccccc4C)cc3C(=O)N2C)O1	2	-1	-7	0	2
C[C@H](CO)N1C[C@H](C)[C@H](CN(C)Cc2cccc(F)c2)Oc2ncc(C#C[C@@H](C)O)cc2C1=O	5	0	-2	24*	-5
C[C@H](CO)N1C[C@H](C)[C@@H](CN(C)S(=O)(=O)c2ccccc2)Oc2ccc(NC(=O)Nc3ccc(C(F)(F)F)cc3)cc2CC1=O	-2	4	-12	19*	0
O=C(C[C@@H]1C[C@@H]2c3cc(NC(=O)NC4CCCC4)ccc3O[C@@H]2[C@H](CO)O1)NCCc1ccccc1	-3	0	-12	-3	0
O=C(c1cnccn1)N1CC(=O)N2[C@H](C1)[C@H](c1ccc(C#CCC3CCCC3)cc1)[C@@H]2CO	0	-2	-6	3	4
CC(=O)c1cccc(Nc2c3c(nc4ccccc24)CCC3)c1	-19	15*	5	-1	3
Cc1ccc(S(=O)(=O)NCC[C@@H]2CC[C@H](NC(=O)C3CCOCC3)[C@@H](CO)O2)cc1	6	1	3	2	-2
Cc1ccc(S(=O)(=O)N(C)C[C@@H]2OCCCC[C@@H](C)Oc3ccc(NS(=O)(=O)c4ccc(Cl)cc4)cc3C(=O)N([C@@H](C)CO)C[C@H]2C)cc1	-2	0	-18	25*	2
CCNC(=O)C[C@@H]1CC[C@@H](NS(=O)(=O)c2ccc(F)cc2)[C@H](CO)O1	2	0	96*	0	-1
CC(C)(C)C(=O)N1CCN(c2ccc([N+](=O)[O-])c(NCC3CCCO3)c2)CC1 (stereo not given)	-38*	.	-3	.	3
CCCc1cc(=O)[nH]c(SCC(=O)Nc2ccc(C)c(S(=O)(=O)N3CCCCC3)c2)n1	5	0	6	0	3
CC(=O)NN1C(=O)c2ccc3c4c(ccc(c24)C1=O)C(=O)N(NC(C)=O)C3=O	-22*	1	0	-2	-1
COc1ccc(NC(=O)CSCC(=O)Nc2ccc(C)c(S(=O)(=O)N3CCCCCC3)c2)cc1	-35*	-1	0	1	0
C[C@H](O)C#Cc1cnc2c(c1)C(=O)N([C@@H](C)CO)C[C@H](C)[C@H](CN(C)Cc1cccc(F)c1)O2	3	1	-2	-1	-3
O=C(NCCc1c[nH]c2ccccc12)/C(=C/c1cccnc1)NC(=O)c1cccs1	-28*	0	-2	-5	-6
CC(C)(C)N(Cc1ccccc1)C(=O)c1cc2ccccc2o1	11	10.0*	5	-2	-1
Cc1cc(N(C)C)ccc1N=Nc1ccc(N)cc1	-51*	0	2	0	2
NNC(=O)c1csc(CS(=O)(=O)c2ccc(Cl)cc2)n1	9	1	-2	-7	2
COc1ccc(CN(C)C[C@@H]2Oc3ccc(NC(=O)Nc4c(C)noc4C)cc3CC(=O)N([C@H](C)CO)C[C@@H]2C)cc1	0	-1	-4	0	1
